How the values were obtained:
Format in all cases: functional
[1] = test system: Mus musculus; assay: In vivo anticonvulsant activity in male albino mice using the maximal electroshock seizure(MES) test upon intraperitoneal administration, expressed as logarithm of effective dose
Procedure, shortened: (§1)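 Mice (18–25 g) received the test agent intraperitoneally as a suspension in 0.5% (w/v) methylcellulose in water. A 60-cycle alternating current at 50 mA was applied for 0.2 s, and protection meant abolition of the hindlimb tonic extensor component. The ED50 was determined at the time of peak effect in groups of at least eight mice. At least two doses fell between 100% and 0% protection, and the 95% confidence interval was calculated by Finney's method.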

[2] = test system: Mus musculus; assay: Anticonvulsant activity in mice following i.p. treatment and Maximal Electroshock Seizure (MES) test.
Procedure, shortened: (§2)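 Mice (18–25 g) received the compound ip as a suspension in 0.5% (w/v) methylcellulose in water. A 60-cycle alternating current of 50 mA was applied for 0.2 s. Protection was defined as abolition of the hindlimb tonic extensor component. […] ED50 and 95% confidence interval were calculated by Finney's methods.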

[3] = test system: Mus musculus; assay: In vivo anticonvulsant activity in male albino mice using the maximal electroshock (MES) test after intraperitoneal administration; details: ip; procedure, shortened: as §1
[4] = test system: Mus musculus; assay: In vivo anticonvulsant activity in male albino mice using the maximal electroshock (MES) test after intraperitoneal administration; value ranges from 85.7-151; details: ip
[5] = test system: Mus musculus; assay: In vivo anticonvulsant activity in male albino mice using the maximal electroshock (MES) test after intraperitoneal administration (exp 2); details: ip; procedure, shortened: as §2
[6] = test system: Mus musculus; assay: In vivo anticonvulsant activity in male albino mice using the maximal electroshock (MES) test after intraperitoneal administration (exp 1); details: ip; procedure, shortened: as §2
[7] = test system: Mus musculus; assay: In vivo anticonvulsant activity in male albino mice using the maximal electroshock seizure(MES) test upon intraperitoneal administration (exp 1); details: ip; procedure, shortened: as §2
[8] = test system: Mus musculus; assay: In vivo anticonvulsant activity in male albino mice using the maximal electroshock seizure(MES) test upon intraperitoneal administration (exp 2); details: ip; procedure, shortened: as §2
[9] = test system: Mus musculus; assay: In vivo anticonvulsant activity in male albino mice using the maximal electroshock seizure(MES) test upon intraperitoneal administration, expressed as logarithm of effective dose; value ranges from 2.01 to 2.63
[10] = test system: Mus musculus; assay: In vivo anticonvulsant activity in male albino mice using the maximal electroshock seizure(MES) test upon intraperitoneal administration, expressed as logarithm of effective dose; value ranges from 2.08 to 2.60
[11] = test system: Mus musculus; assay: In vivo anticonvulsant activity in male albino mice using the maximal electroshock seizure(MES) test upon intraperitoneal administration; value ranges from 75.4 to 101; details: ip
[12] = test system: Mus musculus; assay: In vivo anticonvulsant activity in male albino mice using the maximal electroshock (MES) test after intraperitoneal administration; value ranges from 21.4-40.8; details: ip
[13] = test system: Mus musculus; assay: In vivo anticonvulsant activity in male albino mice using the maximal electroshock seizure(MES) test upon intraperitoneal administration, expressed as logarithm of effective dose; value ranges from 2.58 to 3.06; procedure, shortened: as §1
[14] = test system: Mus musculus; assay: In vivo anticonvulsant activity in male albino mice using the maximal electroshock seizure(MES) test upon intraperitoneal administration; details: ip; procedure, shortened: as §2
[15] = test system: Mus musculus; assay: In vivo anticonvulsant activity in male albino mice using the maximal electroshock seizure(MES) test upon intraperitoneal administration; value ranges from 62.5 to 91; details: ip
[16] = test system: Mus musculus; assay: In vivo anticonvulsant activity in male albino mice using the maximal electroshock seizure(MES) test upon intraperitoneal administration; value ranges from 44.4 to 59.9; details: ip
[17] = test system: Mus musculus; assay: In vivo anticonvulsant activity in male albino mice using the maximal electroshock seizure(MES) test upon intraperitoneal administration, expressed as logarithm of effective dose; value ranges from 2.63 to 3.11

| Compound | Log ED50 [1] | Log ED50 [2] | other results |
| --- | --- | --- | --- |
| CC(=O)NC(C(=O)NCc1cc(F)ccc1F)c1ccco1 (stereo not given) | 1.89 uM kg-1 | – | – |
| CC(=O)NC(C)C(=O)NCc1ccccc1 (racemic) | 2.54 uM kg-1 | – | – |
| CC(=O)NC(C(=O)NCc1ccccc1)N(C)C (stereo not given) | – | 2.26 uM kg-1 | – |
| CC(=O)NC(N)C(=O)NCc1ccccc1 (stereo not given) | – | 2.47 uM kg-1 | – |
| CC(=O)NC(C)C(=O)NCCCc1ccccc1 (stereo not given) | – | 2.55 uM kg-1 | ED50 [3]: 87.6 mg/kg |
| CNC(NC(C)=O)C(=O)NCc1ccccc1 (stereo not given) | – | 2.28 uM kg-1 | – |
| CC(=O)NC(Nc1ccc(N)cc1)C(=O)NCc1ccccc1 (stereo not given) | – | 2.75 uM kg-1 | ED50 [3]: 176 mg/kg |
| CC(=O)NC(C(=N)NO)C(=O)NCc1ccccc1 (stereo not given) | – | 2.63 uM kg-1 | ED50 [4]: 112 mg/kg |
| CC(=O)NC(C(=O)NCc1ccccc1)n1cccc1 (stereo not given) | – | 2.47 uM kg-1 | – |
| CC(=O)NC(C(=O)NCc1ccccc1)c1ncccn1 (stereo not given) | 1.46 uM kg-1 | – | – |
| CCCC(N)C(=O)NCc1ccccc1 (stereo not given) | – | 2.69 uM kg-1 | ED50 [5]: < 100 mg/kg; ED50 [6]: > 30 mg/kg |
| CC(=O)NC(C(=O)NCc1ccccc1)c1cnccn1 (stereo not given) | 1.72 uM kg-1 | – | – |
| COCC(NC=O)C(=O)NCc1ccccc1 (stereo not given) | – | – | ED50 [7]: > 30 mg/kg; ED50 [8]: < 100 mg/kg; Log ED50 [9]: 2.63 uM kg-1 |
| CCC(C(=O)NCc1ccccc1)N(C)C(C)=O (stereo not given) | – | – | ED50 [7]: > 30 mg/kg; ED50 [8]: < 100 mg/kg; Log ED50 [10]: 2.6 uM kg-1 |
| CCC(NC)C(=O)NCc1ccccc1 (stereo not given) | – | 2.69 uM kg-1 | ED50 [5]: < 100 mg/kg; ED50 [6]: > 30 mg/kg |
| CC(=O)NC(C(=N)S)C(=O)NCc1ccccc1 (stereo not given) | 2.51 uM kg-1 | – | ED50 [11]: 86.2 mg/kg |
| CC(=O)NC(C(=O)NCc1ccccc1)n1cccn1 (stereo not given) | – | 1.78 uM kg-1 | – |
| CC(=O)NC(C(=O)NCc1ccccc1)c1ccc(C)[nH]1 (stereo not given) | 2.12 uM kg-1 | – | – |
| CNC(C)C(=O)NCc1ccccc1 (stereo not given) | – | 2.21 uM kg-1 | ED50 [12]: 31.2 mg/kg |
| CC(=O)NC(C(=O)NCc1ccccc1)c1ccccn1 (stereo not given) | 1.58 uM kg-1 | – | – |
| C=CC(=O)NC(COC)C(=O)NCc1ccccc1 (stereo not given) | – | – | ED50 [7]: > 100 mg/kg; ED50 [8]: < 300 mg/kg; Log ED50 [13]: 3.06 uM kg-1 |
| CC(=O)NCC(C)C(=O)NCc1ccccc1 (stereo not given) | 3.06 uM kg-1 | – | ED50 [14]: 270 mg/kg |
| CC(=O)NC(C)C(=O)NCc1cccc(F)c1 (stereo not given) | 2.51 uM kg-1 | – | ED50 [15]: 77.3 mg/kg |
| CCOC(NC(C)=O)C(=O)NCc1ccccc1 (stereo not given) | – | 2.39 uM kg-1 | – |
| CC(=O)NC(NNC(=O)OCc1ccccc1)C(=O)NCc1ccccc1 (stereo not given) | – | 2.18 uM kg-1 | – |
| CCNC(NC(C)=O)C(=O)NCc1ccccc1 (stereo not given) | – | 2.23 uM kg-1 | – |
| CC(=O)NC(C(=O)NCc1ccccc1)c1ccco1 (stereo not given) | 1.58 uM kg-1 | – | – |
| CC(=O)NC(C(=O)NCc1ccccc1)C1CCCO1 (stereo not given) | 2.27 uM kg-1 | – | ED50 [16]: 51.7 mg/kg |
| CC(=O)NC(C)C(=O)N(C)Cc1ccccc1 (stereo not given) | – | – | ED50 [7]: > 100 mg/kg; ED50 [8]: < 300 mg/kg; Log ED50 [17]: 3.11 uM kg-1 |
| CC(=O)NC(C(=O)NCc1ccc(F)cc1)c1ccco1 (stereo not given) | 1.64 uM kg-1 | – | – |

Source: ChEMBL document CHEMBL1135992, “Quantitative structure-activity relationship analysis of functionalized amino acid anticonvulsant agents using k nearest neighbor and simulated annealing PLS methods” (2002)
